Reference: ChEMBL document CHEMBL4152196, “Design, synthesis and biological evaluation of novel trimethylangelicin analogues targeting nuclear factor kB (NF-kB)” (Eur J Med Chem, 2018)
The source made the active and inactive calls. The rule behind the calls is not given here.

Columns and labels:
[1] = species: Homo sapiens; experiment: Inhibition of NF-kappaB (unknown origin) assessed as decrease in NF-kappaB/DNA interaction at 12.5 uM using 32P-labeled target NF-kappaB double-stranded oligonucleotide after 30 mins by EMSA
[2] = Inhibition of NF-kappaB (unknown origin) assessed as decrease in NF-kappaB/DNA interaction using 32P-labeled target NF-kappaB double-stranded oligonucleotide after 30 mins by EMSA; set-up: species or system Homo sapiens
In short: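 Purified NF-κB p50 (0.1 µl/20 µl, 50 gsu) was combined with 0.25 ng of ³²P-labeled double-stranded NF-κB consensus oligonucleotide. Bound 30 min at room temperature, then run on 6% polyacrylamide in 0.25× TBE at 200 V. IC₅₀ is 50% inhibition of the complex.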

[3] = system: IB3-1; experiment: Antiproliferative activity against human IB3-1 cells after 2 days by cell counting analysis; assay type: cell-based; details: IB3-1, 48 h
In short: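 IB3-1 cells from a CF patient (ΔF508/W1282X), immortalized with adeno12/SV40, grown in LHC-8 with 5% FBS and no gentamycin at 37°C/5% CO₂. Treated at 12.5, 25, 50, 100, 200 and 800 µM. Cells counted by Coulter counter after 2 days, with untreated cells in log phase. IC₅₀ is the concentration giving 50% inhibition of cell growth.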

[4] = system: K562; experiment: Cytotoxicity against human K562 cells after 2 days by cell counting analysis; assay type: cell-based; details: k562, 48 h
[5] = system: U-251; experiment: Cytotoxicity against human U251 cells after 2 days by cell counting analysis; assay type: cell-based; details: u-251, 48 h
[6] = system: Salmon testes DNA; experiment: Induction of damage in salmon testes DNA at 100 uM in presence of 2.5 to 7.5 J/cm2 UVA irradiation by ethidium bromide dye-based agarose gel electrophoresis analysis; assay type: nucleic-acid assay; details: salmonidae
[7] = system: Salmon testes DNA; experiment: Binding affinity to salmon testes DNA assessed as furocoumarin-pyrimidine base formation in presence of 15 J/cm2 UVA light irradiation by TLC analysis; assay type: nucleic-acid assay; details: Salmonidae
[8] = system: Salmonella typhimurium; experiment: Genotoxicity in Salmonella typhimurium TA98 assessed as revertant colonies at 5 uL/plate in absence of Sprague-Dawley rat S9 metabolic activation after 72 hrs by Ames test (reference value: 1); assay type: toxicity, organism-based; details: salmonella enterica subsp. enterica serovar typhimurium
[9] = system: Salmonella typhimurium; experiment: Genotoxicity in Salmonella typhimurium TA98 assessed as revertant colonies at 1 uL/plate in presence of Sprague-Dawley rat S9 metabolic activation after 72 hrs by Ames test (reference value: 1); assay type: toxicity, organism-based; details: salmonella enterica subsp. enterica serovar typhimurium
[10] = system: Salmonella typhimurium; experiment: Genotoxicity in Salmonella typhimurium TA98 assessed as revertant colonies at 10 uL/plate in presence of Sprague-Dawley rat S9 metabolic activation after 72 hrs by Ames test (reference value: 1); assay type: toxicity, organism-based; details: salmonella enterica subsp. enterica serovar typhimurium
[11] = system: Salmonella typhimurium; experiment: Genotoxicity in Salmonella typhimurium TA98 assessed as revertant colonies at 50 uL/plate in presence of Sprague-Dawley rat S9 metabolic activation after 72 hrs by Ames test (reference value: 1); assay type: toxicity, organism-based; details: salmonella enterica subsp. enterica serovar typhimurium
[12] = system: Salmonella typhimurium; experiment: Genotoxicity in Salmonella typhimurium TA98 assessed as revertant colonies at 100 uL/plate in presence of Sprague-Dawley rat S9 metabolic activation after 72 hrs by Ames test (reference value: 1); assay type: toxicity, organism-based; details: salmonella enterica subsp. enterica serovar typhimurium
[13] = system: Salmonella typhimurium; experiment: Genotoxicity in Salmonella typhimurium TA100 assessed as revertant colonies at 5 uL/plate in absence of Sprague-Dawley rat S9 metabolic activation after 72 hrs by Ames test (reference value: 1); assay type: toxicity, organism-based; details: salmonella enterica subsp. enterica serovar typhimurium
[14] = system: Salmonella typhimurium; experiment: Genotoxicity in Salmonella typhimurium TA100 assessed as revertant colonies at 50 uL/plate in absence of Sprague-Dawley rat S9 metabolic activation after 72 hrs by Ames test (reference value: 1); assay type: toxicity, organism-based; details: salmonella enterica subsp. enterica serovar typhimurium
[15] = system: Salmonella typhimurium; experiment: Genotoxicity in Salmonella typhimurium TA100 assessed as revertant colonies at 100 uL/plate in absence of Sprague-Dawley rat S9 metabolic activation after 72 hrs by Ames test (reference value: 1); assay type: toxicity, organism-based; details: salmonella enterica subsp. enterica serovar typhimurium
[16] = system: Salmonella typhimurium; experiment: Genotoxicity in Salmonella typhimurium TA100 assessed as revertant colonies at 1 uL/plate in presence of Sprague-Dawley rat S9 metabolic activation after 72 hrs by Ames test (reference value: 1); assay type: toxicity, organism-based; details: salmonella enterica subsp. enterica serovar typhimurium
[17] = system: Salmonella typhimurium; experiment: Genotoxicity in Salmonella typhimurium TA100 assessed as revertant colonies at 5 uL/plate in presence of Sprague-Dawley rat S9 metabolic activation after 72 hrs by Ames test (reference value: 1); assay type: toxicity, organism-based; details: salmonella enterica subsp. enterica serovar typhimurium
[18] = system: Salmonella typhimurium; experiment: Genotoxicity in Salmonella typhimurium TA100 assessed as revertant colonies at 10 uL/plate in presence of Sprague-Dawley rat S9 metabolic activation after 72 hrs by Ames test (reference value: 1); assay type: toxicity, organism-based; details: salmonella enterica subsp. enterica serovar typhimurium
[19] = system: Salmonella typhimurium; experiment: Genotoxicity in Salmonella typhimurium TA97A assessed as revertant colonies at 1 uL/plate in absence of Sprague-Dawley rat S9 metabolic activation after 72 hrs by Ames test (reference value: 1); assay type: toxicity, organism-based; details: salmonella enterica subsp. enterica serovar typhimurium
[20] = system: Salmonella typhimurium; experiment: Genotoxicity in Salmonella typhimurium TA97A assessed as revertant colonies at 50 uL/plate in absence of Sprague-Dawley rat S9 metabolic activation after 72 hrs by Ames test (reference value: 1); assay type: toxicity, organism-based; details: salmonella enterica subsp. enterica serovar typhimurium
[21] = system: Salmonella typhimurium; experiment: Genotoxicity in Salmonella typhimurium TA97A assessed as revertant colonies at 1 uL/plate in presence of Sprague-Dawley rat S9 metabolic activation after 72 hrs by Ames test (reference value: 1); assay type: toxicity, organism-based; details: salmonella enterica subsp. enterica serovar typhimurium
[22] = system: Salmonella typhimurium; experiment: Genotoxicity in Salmonella typhimurium TA97A assessed as revertant colonies at 50 uL/plate in presence of Sprague-Dawley rat S9 metabolic activation after 72 hrs by Ames test (reference value: 1); assay type: toxicity, organism-based; details: salmonella enterica subsp. enterica serovar typhimurium
[23] = system: Salmonella typhimurium; experiment: Genotoxicity in Salmonella typhimurium TA1535 assessed as revertant colonies at 1 uL/plate in absence of Sprague-Dawley rat S9 metabolic activation after 72 hrs by Ames test (reference value: 1); assay type: toxicity, organism-based; details: salmonella enterica subsp. enterica serovar typhimurium
[24] = system: Salmonella typhimurium; experiment: Genotoxicity in Salmonella typhimurium TA1535 assessed as revertant colonies at 5 uL/plate in absence of Sprague-Dawley rat S9 metabolic activation after 72 hrs by Ames test (reference value: 1); assay type: toxicity, organism-based; details: salmonella enterica subsp. enterica serovar typhimurium
[25] = system: Salmonella typhimurium; experiment: Genotoxicity in Salmonella typhimurium TA1535 assessed as revertant colonies at 10 uL/plate in absence of Sprague-Dawley rat S9 metabolic activation after 72 hrs by Ames test (reference value: 1); assay type: toxicity, organism-based; details: salmonella enterica subsp. enterica serovar typhimurium
[26] = system: Salmonella typhimurium; experiment: Genotoxicity in Salmonella typhimurium TA1535 assessed as revertant colonies at 1 uL/plate in presence of Sprague-Dawley rat S9 metabolic activation after 72 hrs by Ames test (reference value: 1); assay type: toxicity, organism-based; details: salmonella enterica subsp. enterica serovar typhimurium
[27] = system: IB3-1; experiment: Inhibition of TNF-alpha induced PDGF-B chain production in human IB3-1 cells at 1 uM preincubated for 5 hrs followed by TNF-alpha stimulation and measured after 24 hrs relative to control; assay type: functional
In short: (§1)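 IB3-1 cells (CF patient, ΔF508/W1282X, adeno12/SV40-immortalized) grown in LHC-8 with 5% FBS, no gentamycin, 37°C/5% CO₂; 60% confluent monolayers seeded, compound added after 24 h, 5 h before 80 ng/ml TNF-α, then 24 h further incubation. Cytokines in supernatants measured by Bioplex 27-plex Luminex bead assay: beads, detection antibody, streptavidin–phycoerythrin, 30/30/10 min at room temperature.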

[28] = system: IB3-1; experiment: Inhibition of TNF-alpha induced IL-10 production in human IB3-1 cells at 1 uM preincubated for 5 hrs followed by TNF-alpha stimulation and measured after 24 hrs relative to control; assay type: functional; in short: as §1
[29] = system: Salmon testes DNA; experiment: Binding affinity to salmon testes DNA assessed as DNA intercalation by linear flow dichroism analysis; details: Salmonidae

In the case of CCc1cc2c(C(C)C)cc(=O)oc2c2c(C)coc12, the inhibition [1] is reported as “Active”, the IC50 [2] is reported as 7.4 µM and the IC50 [3] is reported as greater than 200 µM. For the same compound, the Activity [4] was “Non-Toxic”, the Activity [5] was “Non-Toxic” and the Activity [6] was “Not Active”. The Activity [7] was “inactive”, the T/C [8] was 1.2 and the T/C [9] was 0.8. The T/C [10] was 0.7, the T/C [11] was 0.7 and the T/C [12] was 0.6. The T/C [13] was 1, the T/C [14] was 0.9 and the T/C [15] was 0.9. It also gave a T/C [16] of 1.1, a T/C [17] of 1.1 and a T/C [18] of 1. For the same compound, the T/C [19] was 1.1, the T/C [20] was 1.1 and the T/C [21] was 1. The T/C [22] was 1.2, the T/C [23] was 1.1 and the T/C [24] was 1.1. For the same compound, the T/C [25] was 0.9, the T/C [26] was 1.1 and the inhibition at 1 µM [27] was greater than 20%. For the same compound, the inhibition at 1 µM [28] was greater than 20% and the Activity [29] was “inactive”.
